Laboratory results reported in ChEMBL document CHEMBL4400530, “Synthesis and structure-activity relationship studies of water-soluble β-cyclodextrin-glycyrrhetinic acid conjugates as potential anti-influenza virus agents” (Eur J Med Chem, 2019).
≈ marks a conversion by molar mass, not a printed value. Calls of active or inactive are those of the source. No cut-off for these calls is given here.

Legend:
Influenza A virus = experiment: Antiviral activity against Influenza A virus (A/WSN/33(H1N1)) infected in MDCK cells assessed as reduction in virus-induced cytopathic effect at 50 uM after 40 hrs by CellTiter-Glo assay; assay type: functional, organism-based; conditions: A/WSN/1933(H1N1)
How it was run: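 MDCK cells seeded, grown overnight, then infected with A/WSN/33 (H1N1) at MOI 0.1 in DMEM with 1% FBS, 2 μg/mL TPCK-treated trypsin and test compound (final DMSO 1%). Compounds screened at a single 50 μM concentration. Incubation 40 h, then viability read by CellTiter-Glo luminescence. Oseltamivir positive control, DMSO negative control. Virus stock titres determined in MDCK cells by Reed and Muench.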

MDCK = experiment: Cytotoxicity against MDCK cells assessed as effect on cell viability at 50 uM measured after 36 hrs by CellTiter-Glo assay; assay type: cell-based, Canis lupus familiaris; conditions: dog
How it was run: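 MDCK cells (1 × 10⁴ per well) left to adhere 24 h at 37 °C, 5% CO₂. Medium then replaced with fresh medium containing compound at 50 μM, in triplicate. Controls received medium with 1% DMSO. Plates incubated 36 h at 37 °C, 5% CO₂, then viability read by CellTiter-Glo luminescence.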

Human gammaherpesvirus 4 = experiment: Antiviral activity against EBV infected in human Raji cells assessed as reduction in viral genome copy numbers by qRT-PCR analysis; assay type: functional, organism-based; conditions: human gammaherpesvirus 4, Raji
[1] = Solubility of the compound in water; assay type: physicochemical; conditions: buffer
[2] = Lipophilicity, log P of the compound; assay type: physicochemical; conditions: octanol/water
How it was run: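 Calculated value (AlogP, Ghose and Crippen octanol–water partition coefficient at 25 °C), computed in silico rather than measured.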

Human alphaherpesvirus 1 [3] = experiment: Antiviral activity against […] Herpes simplex virus 1 B2006 infected in African green monkey Vero cells assessed as reduction in viral titer after 72 hrs by crystal violet staining based assay; assay type: functional, organism-based; conditions: Human alphaherpesvirus 1, B2006, Vero
Human alphaherpesvirus 1 [4] = experiment: Antiviral activity against […] Herpes simplex virus 1 KOS infected in African green monkey Vero cells assessed as reduction in viral titer after 72 hrs by crystal violet staining based assay; assay type: functional, organism-based; conditions: Human alphaherpesvirus 1, strain KOS

Compound	Activity (Influenza A virus)	Activity (MDCK)	further results
CC1(C)[C@@H](O)CC[C@]2(C)[C@H]3C(=O)C=C4[C@@H]5C[C@@](C)(C(=O)NCCOCCOCCOCCOCCOCCOCc6cn(C[C@H]7O[C@@H]8O[C@H]9[C@H](O)[C@@H](O)[C@@H](O[C@H]%10[C@H](O)[C@@H](O)[C@@H](O[C@H]%11[C@H](O)[C@@H](O)[C@@H](O[C@H]%12[C@H](O)[C@@H](O)[C@@H](O[C@H]%13[C@H](O)[C@@H](O)[C@@H](O[C@H]%14[C@H](O)[C@@H](O)[C@@H](O[C@H]7[C@H](O)[C@H]8O)O[C@@H]%14CO)O[C@@H]%13CO)O[C@@H]%12CO)O[C@@H]%11CO)O[C@@H]%10CO)O[C@@H]9CO)nn6)CC[C@]5(C)CC[C@@]4(C)[C@]3(C)CC[C@@H]12	Active	Non-Toxic	–
CC1(C)[C@@H](O[C@H]2O[C@H](C(=O)O)[C@@H](O)[C@H](O)[C@H]2O[C@@H]2O[C@H](C(=O)O)[C@@H](O)[C@H](O)[C@H]2O)CC[C@]2(C)[C@H]3C(=O)C=C4[C@@H]5C[C@@](C)(C(=O)O)CC[C@]5(C)CC[C@@]4(C)[C@]3(C)CC[C@@H]12 [GLYCYRRHIZIN]	–	–	EC50 (Human gammaherpesvirus 4): 30 µM
CC(=O)OC[C@H]1O[C@@H]2O[C@H]3[C@H](O)[C@@H](O)[C@@H](O[C@H]4[C@H](O)[C@@H](O)[C@@H](O[C@H]5[C@H](O)[C@@H](O)[C@@H](O[C@H]6[C@H](O)[C@@H](O)[C@@H](O[C@H]7[C@H](O)[C@@H](O)[C@@H](O[C@H]8[C@H](O)[C@@H](O)[C@@H](O[C@H]1[C@H](O)[C@H]2O)O[C@@H]8CO)O[C@@H]7CO)O[C@@H]6CO)O[C@@H]5CO)O[C@@H]4Cn1cc(COCCOCCNC(=O)[C@@]2(C)CC[C@]4(C)CC[C@]5(C)C(=CC(=O)[C@@H]6[C@@]7(C)CC[C@H](O)C(C)(C)[C@@H]7CC[C@]65C)[C@@H]4C2)nn1)O[C@@H]3COC(C)=O	Active	Non-Toxic	–
CC1(C)[C@@H](OCc2cn(C[C@H]3O[C@@H]4O[C@H]5[C@H](O)[C@@H](O)[C@@H](O[C@H]6[C@H](O)[C@@H](O)[C@@H](O[C@H]7[C@H](O)[C@@H](O)[C@@H](O[C@H]8[C@H](O)[C@@H](O)[C@@H](O[C@H]9[C@H](O)[C@@H](O)[C@@H](O[C@H]%10[C@H](O)[C@@H](O)[C@@H](O[C@H]3[C@H](O)[C@H]4O)O[C@@H]%10CO)O[C@@H]9CO)O[C@@H]8CO)O[C@@H]7CO)O[C@@H]6CO)O[C@@H]5CO)nn2)CC[C@]2(C)[C@H]3C(=O)C=C4[C@@H]5C[C@@](C)(C(=O)O)CC[C@]5(C)CC[C@@]4(C)[C@]3(C)CC[C@@H]12	Active	Non-Toxic	–
CC(=O)OC[C@H]1O[C@@H]2O[C@H]3[C@H](OC(C)=O)[C@@H](OC(C)=O)[C@@H](O[C@H]4[C@H](OC(C)=O)[C@@H](OC(C)=O)[C@@H](O[C@H]5[C@H](OC(C)=O)[C@@H](OC(C)=O)[C@@H](O[C@H]6[C@H](OC(C)=O)[C@@H](OC(C)=O)[C@@H](O[C@H]7[C@H](OC(C)=O)[C@@H](OC(C)=O)[C@@H](O[C@H]8[C@H](OC(C)=O)[C@@H](OC(C)=O)[C@@H](O[C@H]1[C@H](OC(C)=O)[C@H]2OC(C)=O)O[C@@H]8COC(C)=O)O[C@@H]7COC(C)=O)O[C@@H]6COC(C)=O)O[C@@H]5Cn1cc(COCCNC(=O)[C@@]2(C)CC[C@]5(C)CC[C@]6(C)C(=CC(=O)[C@@H]7[C@@]8(C)CC[C@H](O)C(C)(C)[C@@H]8CC[C@]76C)[C@@H]5C2)nn1)O[C@@H]4COC(C)=O)O[C@@H]3COC(C)=O	Active	Non-Toxic	–
CC1(C)[C@@H](O)CC[C@]2(C)[C@H]3C(=O)C=C4[C@@H]5C[C@@](C)(C(=O)O)CC[C@]5(C)CC[C@@]4(C)[C@]3(C)CC[C@@H]12 [ENOXOLONE]	–	–	solubility [1]: 10.6 µg/mL (≈ 22.5 µM); EC50 (Human gammaherpesvirus 4): 4 µM; logP [2]: 6.75
CC(=O)OC[C@H]1O[C@@H]2O[C@H]3[C@H](O)[C@@H](O)[C@@H](O[C@H]4[C@H](O)[C@@H](O)[C@@H](O[C@H]5[C@H](O)[C@@H](O)[C@@H](O[C@H]6[C@H](O)[C@@H](O)[C@@H](O[C@H]7[C@H](O)[C@@H](O)[C@@H](O[C@H]8[C@H](O)[C@@H](O)[C@@H](O[C@H]1[C@H](O)[C@H]2O)O[C@@H]8CO)O[C@@H]7CO)O[C@@H]6CO)O[C@@H]5CO)O[C@@H]4CO)O[C@@H]3Cn1cc(CN2CCN(CCNC(=O)[C@@]3(C)CC[C@]4(C)CC[C@]5(C)C(=CC(=O)[C@@H]6[C@@]7(C)CC[C@H](O)C(C)(C)[C@@H]7CC[C@]65C)[C@@H]4C3)CC2)nn1	inactive	Non-Toxic	–
CC(=O)OC[C@H]1O[C@@H]2O[C@H]3[C@H](OC(C)=O)[C@@H](OC(C)=O)[C@@H](O[C@H]4[C@H](OC(C)=O)[C@@H](OC(C)=O)[C@@H](O[C@H]5[C@H](OC(C)=O)[C@@H](OC(C)=O)[C@@H](O[C@H]6[C@H](OC(C)=O)[C@@H](OC(C)=O)[C@@H](O[C@H]7[C@H](OC(C)=O)[C@@H](OC(C)=O)[C@@H](O[C@H]8[C@H](OC(C)=O)[C@@H](OC(C)=O)[C@@H](O[C@H]1[C@H](OC(C)=O)[C@H]2OC(C)=O)O[C@@H]8COC(C)=O)O[C@@H]7COC(C)=O)O[C@@H]6COC(C)=O)O[C@@H]5Cn1cc(COCCOCCOCCOCCNC(=O)[C@@]2(C)CC[C@]5(C)CC[C@]6(C)C(=CC(=O)[C@@H]7[C@@]8(C)CC[C@H](O)C(C)(C)[C@@H]8CC[C@]76C)[C@@H]5C2)nn1)O[C@@H]4COC(C)=O)O[C@@H]3COC(C)=O	Active	Non-Toxic	–
CC(=O)OC[C@H]1O[C@@H]2O[C@H]3[C@H](OC(C)=O)[C@@H](OC(C)=O)[C@@H](O[C@H]4[C@H](OC(C)=O)[C@@H](OC(C)=O)[C@@H](O[C@H]5[C@H](OC(C)=O)[C@@H](OC(C)=O)[C@@H](O[C@H]6[C@H](OC(C)=O)[C@@H](OC(C)=O)[C@@H](O[C@H]7[C@H](OC(C)=O)[C@@H](OC(C)=O)[C@@H](O[C@H]8[C@H](OC(C)=O)[C@@H](OC(C)=O)[C@@H](O[C@H]1[C@H](OC(C)=O)[C@H]2OC(C)=O)O[C@@H]8COC(C)=O)O[C@@H]7COC(C)=O)O[C@@H]6COC(C)=O)O[C@@H]5Cn1cc(COCCOCCOCCOCCOCCOCCNC(=O)[C@@]2(C)CC[C@]5(C)CC[C@]6(C)C(=CC(=O)[C@@H]7[C@@]8(C)CC[C@H](O)C(C)(C)[C@@H]8CC[C@]76C)[C@@H]5C2)nn1)O[C@@H]4COC(C)=O)O[C@@H]3COC(C)=O	Active	Non-Toxic	–
CC(O)CNC(=O)[C@@]1(C)CC[C@]2(C)CC[C@]3(C)C(=CC(=O)[C@@H]4[C@@]5(C)CC[C@H](O)C(C)(C)[C@@H]5CC[C@]43C)[C@@H]2C1 (some centres not stated)	–	–	EC50 (Human alphaherpesvirus 1 [3]): 4.95 µM; EC50 (Human alphaherpesvirus 1 [4]): 4.95 µM
CC(=O)OC[C@H]1O[C@@H]2O[C@H]3[C@H](OC(C)=O)[C@@H](OC(C)=O)[C@@H](O[C@H]4[C@H](OC(C)=O)[C@@H](OC(C)=O)[C@@H](O[C@H]5[C@H](OC(C)=O)[C@@H](OC(C)=O)[C@@H](O[C@H]6[C@H](OC(C)=O)[C@@H](OC(C)=O)[C@@H](O[C@H]7[C@H](OC(C)=O)[C@@H](OC(C)=O)[C@@H](O[C@H]8[C@H](OC(C)=O)[C@@H](OC(C)=O)[C@@H](O[C@H]1[C@H](OC(C)=O)[C@H]2OC(C)=O)O[C@@H]8COC(C)=O)O[C@@H]7COC(C)=O)O[C@@H]6COC(C)=O)O[C@@H]5Cn1cc(COCCOCCNC(=O)[C@@]2(C)CC[C@]5(C)CC[C@]6(C)C(=CC(=O)[C@@H]7[C@@]8(C)CC[C@H](O)C(C)(C)[C@@H]8CC[C@]76C)[C@@H]5C2)nn1)O[C@@H]4COC(C)=O)O[C@@H]3COC(C)=O	Active	Non-Toxic	–
